Assay results from different studies.
Each line is one published result; the experiments were not run side by side.
Target: Serine/threonine-protein kinase BRSK1 (BRSK1, Homo sapiens, UniProt Q8TDC3)
One construct used (Q8TDC3 1-778): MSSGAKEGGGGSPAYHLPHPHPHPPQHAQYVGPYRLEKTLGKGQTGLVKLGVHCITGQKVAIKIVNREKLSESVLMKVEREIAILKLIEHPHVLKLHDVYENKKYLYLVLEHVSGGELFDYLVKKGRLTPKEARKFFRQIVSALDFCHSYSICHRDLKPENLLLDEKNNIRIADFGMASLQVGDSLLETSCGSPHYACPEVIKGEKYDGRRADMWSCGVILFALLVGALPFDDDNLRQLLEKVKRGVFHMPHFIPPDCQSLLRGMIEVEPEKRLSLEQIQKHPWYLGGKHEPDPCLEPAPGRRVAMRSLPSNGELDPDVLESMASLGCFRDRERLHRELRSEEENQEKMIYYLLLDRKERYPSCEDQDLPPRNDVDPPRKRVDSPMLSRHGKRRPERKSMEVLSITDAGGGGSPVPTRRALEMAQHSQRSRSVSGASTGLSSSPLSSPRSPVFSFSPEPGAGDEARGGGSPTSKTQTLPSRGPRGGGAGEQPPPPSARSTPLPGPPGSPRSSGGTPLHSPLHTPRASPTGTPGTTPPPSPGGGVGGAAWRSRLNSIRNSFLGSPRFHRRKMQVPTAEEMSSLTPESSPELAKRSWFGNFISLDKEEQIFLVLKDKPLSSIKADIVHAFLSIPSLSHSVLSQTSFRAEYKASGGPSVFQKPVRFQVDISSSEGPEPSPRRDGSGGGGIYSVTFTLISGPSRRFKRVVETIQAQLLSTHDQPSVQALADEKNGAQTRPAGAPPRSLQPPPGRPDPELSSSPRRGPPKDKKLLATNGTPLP

Structure (SMILES)	assay	conditions	remaining binding [%]
COc1ccc2c(c1)O[C@H](c1ccc(OC)c(OC)c1)C[C@@H]2NC(=O)C1(c2ccc3c(c2)OC(F)(F)O3)CC1	cell-free assay, competition with immobilised ligand	1 µM	100
O=C(Nc1c[nH]nc1C(=O)NC1CCNCC1)c1cc(F)cc(F)c1	binding, competition with immobilised ligand	1 µM	89
O=C(NCCCN1CCOCC1)c1ccc(Nc2ncc(Cl)c(-c3ccc(Cl)s3)n2)cc1	binding, competition with immobilised ligand	1 µM	75
CC1CCCN1c1nccc(-c2cnn3ncccc23)n1 (stereo not shown)	binding	1 µM	95
C=CC(=O)N1CCC(C(=O)NCC(=O)N2CCN(c3nc(-c4cnc(N)nc4C(F)F)nc(N4CCOCC4)n3)CC2)CC1	binding, competition with immobilised ligand	1 µM	100
Nc1ncc2c(n1)-c1c([nH]c3ccc(C#CC4CC4)cc13)CCCC2	binding, competition with immobilised ligand	1 µM	87
Cc1nccc(COC(=O)N2C[C@@H]3[C@@H](CNC(=O)c4ccc5[nH]nnc5c4)[C@@H]3C2)n1	cell-free assay, competition with immobilised ligand	1 µM	100
CN(C)c1ncc(F)c(-c2cnn3ncccc23)n1	binding	1 µM	87
N#CC1(c2ccccn2)CCN(Cc2cc(C(=O)N3CCCC3)c(=O)n3ccccc23)CC1	cell-free assay, competition with immobilised ligand	1 µM	87
C[C@H]1CCN(c2nccc(-c3cnn4ncccc34)n2)C1	binding	1 µM	98
COc1cc(-c2cn(C3CCc4ccccc4N(CC(F)(F)F)C3=O)nn2)ccc1-n1ccc(C)n1 (stereo not shown)	cell-free assay, competition with immobilised ligand	1 µM	81
CN(c1nccc(-c2cnn3ncccc23)n1)C1CC1	binding	1 µM	100
COc1ncc2cc3ccccc3nc2c1C#N	cell-free assay, competition with immobilised ligand	5 µM	89
COc1cnc(Nc2cccc(S(N)(=O)=O)c2)nc1N1CCN(c2ccccc2)C(=O)C1	binding, competition with immobilised ligand	1 µM	100
Cc1c(NC(=O)c2cc(C(N)=O)nc3cc(F)ccc23)c(C(F)(F)F)nn1Cc1ccc(C#N)cc1	cell-free assay, competition with immobilised ligand	1 µM	100
Cc1cnn2ncc(-c3ccnc(N(C)C)n3)c2c1	binding	1 µM	81
c1cncc(-c2cccc(Nc3nccc(NC4CCCCC4)n3)c2)c1	binding, competition with immobilised ligand	10 µM	84
CO[C@@H](C)c1c(Nc2ccc([C@@H](N(C)C(=O)C3CCS(=O)(=O)CC3)C(F)(F)F)cc2)cnc2cc(Cl)nn12	cell-free assay, competition with immobilised ligand	1 µM	93
O=C(NCCCN1CCOCC1)c1ccc(Nc2nccc(-c3cc4ccccc4s3)n2)cc1	binding, competition with immobilised ligand	1 µM	70
O=C(O)[C@@H]1[C@@H](Cn2nnc3ccccc3c2=O)CC[C@H]1C(=O)c1ccc(OCCC2CCOCC2)cc1	cell-free assay, competition with immobilised ligand	1 µM	100
O=C(c1ccc(Nc2ncc(Cl)c(-c3ccc(Cl)s3)n2)cc1)N1CCC(N2CCCC2)CC1	binding, competition with immobilised ligand	1 µM	57
F[C@@H]1CCN(c2nccc(-c3cnn4ncccc34)n2)C1	binding	1 µM	100
